Measured values reported in ChEMBL document CHEMBL1125307, “Novel 1,2,4-oxadiazoles and 1,2,4-thiadiazoles as dual 5-lipoxygenase and cyclooxygenase inhibitors” (J Med Chem, 1992).
The source made the active and inactive calls. The rule behind the calls is not given here.

How the values were obtained:
[1] = test system: Rattus norvegicus; assay: Evaluated for the antiinflammatory activity by measuring the dose (po) which inhibited Mycobacterium induced foot-pad edema in rats; format: functional
[2] = test system: Rattus norvegicus; assay: Evaluated for the percent rats with ulcers at the dose of 200 mg/kg (number of animals used per group in the experiment are 10 ); format: functional
In short: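 Male outbred Wistar rats (100-250 g) fasted 24 h, given compound orally in 0.5% HPMC (2 mL/kg), then denied food and water 6 more h. Killed with CO2; stomachs opened along greater curvature and scored for ulcers. Percent of rats with ulcers per dose; up to 200 mg/kg po, 10 rats per dose.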

[3] = test system: Rattus norvegicus; assay: Evaluated for the antiinflammatory activity by measuring the percentage inhibition of edema in the carrageenan foot-pad edema test at the dose of 10 mg/kg; format: functional
In short: (§1)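 Male Wistar rats dosed orally (0.5% HPMC/0.2% Tween 80 or Labrafils, 10 mL/kg) 1 h before subplantar injection of 0.10 mL 1% carrageenan into right hind paw under light anesthesia. Paw volume by mercury plethysmography at challenge and 5 h later; percent inhibition ± SEM versus vehicle group. Doses 10.0 and 30.0 mg/kg po, 7-14 rats per dose.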

[4] = test system: Rattus norvegicus; assay: Evaluated for the antiinflammatory activity by measuring the percentage inhibition of edema in the carrageenan foot-pad edema test at the dose of 30 mg/kg; format: functional; in short: as §1
[5] = organism: Rattus norvegicus; assay: Ratio of IC50 against 5-LO to that of CO enzyme.
In short: (§2)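 In ionophore-stimulated RBL-1 cells (2×10^6/mL, PBS with 1.0 mM Ca, 10 min compound preincubation at room temperature, 5 μM A23187 for 7 min at 37 °C), supernatant LTB₄ (5-LO) and PGF₂α (CO) were each quantified by RIA over 0.10–10.0 μM. IC50s came from linear regression, and the ratio is the 5-LO IC50 over the CO IC50.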

[6] = target: T1, Cyclooxygenase (Rattus norvegicus, UniProt P35355+Q63921); assay: Evaluated in vitro for its inhibitory activity against Prostaglandin G/H synthase; format: protein assay
T1 sequence (P35355 whole entry): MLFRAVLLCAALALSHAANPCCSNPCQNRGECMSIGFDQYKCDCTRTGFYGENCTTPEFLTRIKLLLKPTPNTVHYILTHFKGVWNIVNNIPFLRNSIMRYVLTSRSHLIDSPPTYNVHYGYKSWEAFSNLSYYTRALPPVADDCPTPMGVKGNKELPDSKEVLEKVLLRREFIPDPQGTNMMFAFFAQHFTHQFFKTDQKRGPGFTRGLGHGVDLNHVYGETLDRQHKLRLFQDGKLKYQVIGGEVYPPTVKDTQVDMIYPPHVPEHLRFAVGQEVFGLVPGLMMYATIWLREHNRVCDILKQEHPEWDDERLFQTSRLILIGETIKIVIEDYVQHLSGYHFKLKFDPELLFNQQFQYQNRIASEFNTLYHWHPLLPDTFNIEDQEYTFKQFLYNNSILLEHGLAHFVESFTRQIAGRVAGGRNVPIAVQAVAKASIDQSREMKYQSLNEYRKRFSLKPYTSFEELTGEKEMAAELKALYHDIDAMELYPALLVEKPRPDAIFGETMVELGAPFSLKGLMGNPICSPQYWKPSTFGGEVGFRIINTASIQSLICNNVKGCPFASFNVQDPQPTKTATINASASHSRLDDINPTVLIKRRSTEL
T1 sequence (Q63921 whole entry): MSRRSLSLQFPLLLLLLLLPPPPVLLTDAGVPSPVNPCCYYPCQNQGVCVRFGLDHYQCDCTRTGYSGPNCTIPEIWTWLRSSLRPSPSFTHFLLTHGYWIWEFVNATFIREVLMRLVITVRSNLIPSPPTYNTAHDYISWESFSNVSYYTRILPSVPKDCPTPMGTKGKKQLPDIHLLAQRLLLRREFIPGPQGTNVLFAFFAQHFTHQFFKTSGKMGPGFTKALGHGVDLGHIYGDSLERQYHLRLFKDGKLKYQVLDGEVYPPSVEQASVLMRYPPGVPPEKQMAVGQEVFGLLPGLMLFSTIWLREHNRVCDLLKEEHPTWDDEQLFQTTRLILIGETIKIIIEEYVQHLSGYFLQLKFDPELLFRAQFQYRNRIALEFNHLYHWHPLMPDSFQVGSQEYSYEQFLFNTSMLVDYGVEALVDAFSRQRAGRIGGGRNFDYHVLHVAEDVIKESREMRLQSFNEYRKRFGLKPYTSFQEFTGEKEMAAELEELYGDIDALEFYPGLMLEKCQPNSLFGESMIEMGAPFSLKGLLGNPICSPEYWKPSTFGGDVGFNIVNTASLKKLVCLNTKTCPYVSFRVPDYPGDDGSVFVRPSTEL

[7] = target: T2, Polyunsaturated fatty acid 5-lipoxygenase (Rattus norvegicus, UniProt P12527); assay: Evaluated in vitro for its inhibitory activity against 5-lipoxygenase
T2 sequence (P12527 whole entry): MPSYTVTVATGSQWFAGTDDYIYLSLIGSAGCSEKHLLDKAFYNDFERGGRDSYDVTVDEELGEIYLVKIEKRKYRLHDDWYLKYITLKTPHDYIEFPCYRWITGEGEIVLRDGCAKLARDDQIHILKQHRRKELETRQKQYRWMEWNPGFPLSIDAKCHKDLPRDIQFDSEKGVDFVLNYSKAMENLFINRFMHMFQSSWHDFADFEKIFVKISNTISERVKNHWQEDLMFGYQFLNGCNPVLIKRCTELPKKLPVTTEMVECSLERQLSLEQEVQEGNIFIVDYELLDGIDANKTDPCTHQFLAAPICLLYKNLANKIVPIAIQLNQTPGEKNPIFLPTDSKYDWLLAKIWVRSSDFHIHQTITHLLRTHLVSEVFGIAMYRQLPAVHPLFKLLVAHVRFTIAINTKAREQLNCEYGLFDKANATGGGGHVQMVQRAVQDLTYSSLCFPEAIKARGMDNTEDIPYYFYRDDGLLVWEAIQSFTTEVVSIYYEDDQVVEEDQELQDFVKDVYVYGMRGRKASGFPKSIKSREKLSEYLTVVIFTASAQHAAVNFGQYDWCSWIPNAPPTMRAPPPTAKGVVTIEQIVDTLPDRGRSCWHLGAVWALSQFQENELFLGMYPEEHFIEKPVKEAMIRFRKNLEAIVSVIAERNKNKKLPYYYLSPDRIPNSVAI

[8] = test system: Rattus norvegicus; assay: Compound was evaluated for the antiinflammatory activity by measuring the percentage inhibition of edema in the carrageenan foot-pad edema test at the dose of 30 mg/kg; N=Inactive, <25% inhibition; format: functional, organism-based; parameters: dose 30 mg/kg; in short: as §1
[9] = target: T2, Polyunsaturated fatty acid 5-lipoxygenase; assay: Evaluated in vitro for its inhibitory activity against 5-lipoxygenase; N=Inactive, <50% inhibition at 10 uM concentration
In short: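 RBL-1 cells grown in MEM + 12% FBS, washed in PBS pH 7.4, resuspended at 2×10^6 cells/mL in PBS with 1.0 mM calcium. Preincubated 10 min at room temperature with compound in DMSO, then stimulated with A23187 (5 μM) 7 min at 37 °C; stopped on ice. Supernatant LTB4 by radioimmunoassay.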

[10] = test system: Rattus norvegicus; assay: Compound was evaluated for the antiinflammatory activity by measuring the dose (po) which inhibited Mycobacterium induced foot-pad edema in rats; N=Inactive, <30% inhibition at 10 mg/kg po; format: functional, organism-based; parameters: dose 10 mg/kg
[11] = target: Cyclooxygenase (Rattus norvegicus) (UniProt P35355+Q63921); assay: Inhibitory activity against Prostaglandin G/H synthase at 10 uM; format: protein assay
In short: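 Cyclooxygenase read-out in RBL-1 cells (2×10^6 cells/mL in PBS with 1.0 mM calcium): 10 min room-temperature preincubation with compound in DMSO, A23187 (5 μM) stimulation 7 min at 37 °C, ice stop. Supernatant PGF2α by radioimmunoassay; percent inhibition at a 10 μM screening concentration.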

[12] = target: T3, Polyunsaturated fatty acid 5-lipoxygenase (Rattus norvegicus) (UniProt P12527); conditions: at 10 µM
T3 sequence (whole entry): T2 sequence (P12527 whole entry)

[13] = test system: Rattus norvegicus; assay: Compound was evaluated for the antiinflammatory activity by taking the percentage inhibition of edema in the carrageenan foot-pad edema test at the dose of 10 mg/kg; format: functional; in short: as §1
[14] = target: T2, Polyunsaturated fatty acid 5-lipoxygenase; assay: Inhibitory activity against 5-Lipoxygenase
In short: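 Rat basophilic leukemia RBL-1 cells were grown in suspension in MEM with 12% FBS, washed, and resuspended at 2×10^6 cells/mL in PBS pH 7.4 with 1.0 mM calcium. Compound in DMSO was preincubated 10 min at room temperature, then 5 μM A23187 was added for 7 min at 37 °C. LTB₄ in the supernatant was measured by RIA at 0.10–10.0 μM. IC50 was determined by linear regression.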

[15] = test system: Rattus norvegicus; assay: Compound was evaluated for the antiinflammatory activity by taking the percentage inhibition of edema in the carrageenan foot-pad edema test at the dose of 30 mg/kg; format: functional; in short: as §1
[16] = organism: Rattus norvegicus; assay: Ratio of IC50 against 5-LO and COX; in short: as §2

Compound	Ratio [5]	IC50 [6]	IC50 [7]	IC50 [9]	other results
C/N=C(\N)Nc1nc(-c2cc(C(C)(C)C)c(O)c(C(C)(C)C)c2)ns1.Cl	0.084	4.4 µM	0.37 µM	–	ID40 [1]: 6 mg/kg; Activity [2]: 0%; inhibition in vivo at 10 mg/kg [3]: 18%; inhibition in vivo at 30 mg/kg [4]: 38.9%
CC(C)(C)c1cc(-c2noc(S)n2)cc(C(C)(C)C)c1O	68	0.05 µM	–	–	–
CC(=N)Nc1nc(-c2cc(C(C)(C)C)c(O)c(C(C)(C)C)c2)ns1.Cl	–	–	–	Inactive	–
Cc1ccc(S(=O)(=O)c2nc(-c3cc(C(C)(C)C)c(O)c(C(C)(C)C)c3)ns2)cc1	–	–	–	Inactive	–
CSC(=N)Nc1nc(-c2cc(C(C)(C)C)c(O)c(C(C)(C)C)c2)ns1.Cl	7.1	0.17 µM	1.2 µM	–	ID40 [1]: 7.3 mg/kg; Activity [2]: 0%; inhibition in vivo at 10 mg/kg [3]: 30.7%; inhibition in vivo at 30 mg/kg [4]: 41.4%
CCOC(=O)c1nc(-c2cc(C(C)(C)C)c(O)c(C(C)(C)C)c2)ns1	–	–	–	–	inhibition [12]: 91%
CC(C)(C)c1cc(-c2nc(=S)o[nH]2)cc(C(C)(C)C)c1O	–	–	3.4 µM	–	–
CC(C)(C)c1cc(-c2noc(N=C(N)N)n2)cc(C(C)(C)C)c1O.CS(=O)(=O)O	2.5	0.67 µM	1.7 µM	–	ID40 [1]: 3.1 mg/kg; Activity [2]: 0%; inhibition in vivo at 10 mg/kg [3]: 51.2%; inhibition in vivo at 30 mg/kg [4]: 71%
CCO/C=N/c1noc(-c2cc(C(C)(C)C)c(O)c(C(C)(C)C)c2)n1	–	7.2 µM	–	–	inhibition in vivo at 10 mg/kg [13]: 21%; IC50 [14]: 1.5 µM; inhibition in vivo at 30 mg/kg [15]: 37.3%; Ratio [16]: 0.21
CC(C)(C)c1cc(-c2nsc(NC#N)n2)cc(C(C)(C)C)c1O.C[N+](C)(C)CC[O-]	–	0.011 µM	–	–	IC50 [14]: 1.9 µM; Ratio [16]: 173
CN(C)Cc1nc(-c2cc(C(C)(C)C)c(O)c(C(C)(C)C)c2)no1.Cl	10.5	0.73 µM	7.7 µM	–	–
CN(C)Cc1nc(-c2cc(C(C)(C)C)c(O)c(C(C)(C)C)c2)ns1.Cl	–	–	–	Inactive	–
CC(C)(C)c1cc(-c2nc(CN3CCCC3)no2)cc(C(C)(C)C)c1O	–	–	–	Inactive	–
CC(C)(C)c1cc(-c2nsc(N=C(N)N)n2)cc(C(C)(C)C)c1O.Cl	0.088	1.6 µM	0.14 µM	–	ID40 [1]: 5.1 mg/kg; Activity [2]: 0%; inhibition in vivo at 10 mg/kg [3]: 46.1%; inhibition in vivo at 30 mg/kg [4]: 61.3%
CC(C)(C)c1cc(-c2nsc(CN)n2)cc(C(C)(C)C)c1O.Cl	30	0.087 µM	2.6 µM	–	–
CN(C)C(=N)Nc1nc(-c2cc(C(C)(C)C)c(O)c(C(C)(C)C)c2)ns1	–	–	–	–	inhibition [12]: 72%
CC(C)(C)c1cc(-c2nsc(N)n2)cc(C(C)(C)C)c1O	0.15	2.2 µM	0.33 µM	–	–

Second part, led by results:

Ratio [5]	IC50 [6]	IC50 [7]	IC50 [9]	Compound	other results
7.2	0.46 µM	3.3 µM	–	Cc1noc(-c2cc(C(C)(C)C)c(O)c(C(C)(C)C)c2)n1	inhibition [8]: inactive
–	–	–	Inactive	CC(C)(C)c1cc(-c2nc(NC=O)no2)cc(C(C)(C)C)c1O	inhibition in vivo at 10 mg/kg [3]: 51.5%; inhibition in vivo at 30 mg/kg [4]: 54.3%; ID40 [10]: inactive
–	–	–	Inactive	CNCc1noc(-c2cc(C(C)(C)C)c(O)c(C(C)(C)C)c2)n1	inhibition [11]: 78%
–	–	–	Inactive	CN(C)c1noc(-c2cc(C(C)(C)C)c(O)c(C(C)(C)C)c2)n1	inhibition [11]: 88%
1.9	1.9 µM	3.6 µM	–	CC(C)(C)c1cc(-c2nc(N)no2)cc(C(C)(C)C)c1O	inhibition in vivo at 10 mg/kg [3]: 43.6%; inhibition in vivo at 30 mg/kg [4]: 32.9%; ID40 [10]: inactive
15	0.45 µM	6.8 µM	–	CN(C)Cc1noc(-c2cc(C(C)(C)C)c(O)c(C(C)(C)C)c2)n1.Cl	inhibition in vivo at 10 mg/kg [3]: 34.6%; inhibition in vivo at 30 mg/kg [4]: 50.3%; ID40 [10]: inactive
7.7	0.3 µM	–	–	Cc1nc(-c2cc(C(C)(C)C)c(O)c(C(C)(C)C)c2)no1	–
–	–	–	Inactive	CC(=O)Nc1noc(-c2cc(C(C)(C)C)c(O)c(C(C)(C)C)c2)n1	inhibition [8]: inactive
0.83	3 µM	2.5 µM	–	CC(C)(C)c1cc(-c2noc(N)n2)cc(C(C)(C)C)c1O	inhibition in vivo at 10 mg/kg [3]: 36%; inhibition in vivo at 30 mg/kg [4]: 39%
–	4.7 µM	–	Inactive	CC(C)(C)c1cc(-c2noc(O)n2)cc(C(C)(C)C)c1O	–
